Tested on: MS2 coat protein
Assay: apparent Kd, MS2 coat protein; higher = weaker binding; RNA-MaP array; FMN 200 µM where present
Outline: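 Designs were transcribed by stalled E. coli RNA polymerase on Illumina sequencing-chip clusters. They were titrated with SNAP-549-labelled MS2 coat protein from 0.7 or 1.5 nM, doubling to 3 µM, in 100 mM Tris-HCl pH 7.5, 80 mM KCl, 4 mM MgCl2, BSA, DTT, yeast tRNA and Tween-20, without and then with constant ligand. The apparent Kd is the median of filtered per-cluster fits after normalisation of green signal to red-channel RNA signal and control-cluster median Fmax.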

[1] = designed as: OFF switch for flavin mononucleotide, no ligand
[2] = ligand present: flavin mononucleotide, designed as: OFF switch for flavin mononucleotide
[3] = designed as: ON switch for flavin mononucleotide, no ligand
[4] = ligand present: flavin mononucleotide, designed as: ON switch for flavin mononucleotide

Row | Sequence | apparent Kd [1] | apparent Kd [2] | apparent Kd [3] | apparent Kd [4]
1 | GAUCCUUCUGUUAGGAUAUGCUUUGGGCUUCCGCAGCAGAAGGAACAUGAGGAUCACCCAUGUCCAAUGCCGUC | 56.6 nM | 63.9 nM |  | 
2 | UGAUCGAGAGAUCUUAGAUUCUGGUAGGAUAUAAAACAAUUGCGCUUUACAUGAGGAUCACCCAUGUAGAAGGACUAGAGUCUA | 6.72 nM | 5.96 nM |  | 
3 | UCUAAUUAGUGAGGAUAUACAUAAUUUAUUACUGUAGAAGGCACAAACCUCAAGACAUGAGGAUCACCCAUGUGGUAUUUAGAU | 158 nM | 362 nM |  | 
4 | AACAAUCUAUCUGAGGAUAUCAUGUCAAAGACAUGAGGAUCACCCAUGUACCAGGAAACUGGAUAUGAGAAGGCAGAUAGAUUGA |  |  | 199 nM | 22.8 nM
5 | CGGUGACGUGUAGGAUAUGGAGGUGGGUUUUGGCCAGAAGGACAUGAGGAUCACCCAUGUGGUAGAGGGUUGGCGGCGGCCCGU | 15 nM | 14.7 nM |  | 
6 | GGUACUAUCACAGGAUAUGCUUUCCUUUGGGAAGCAGAAGGGUGUAACAUGAGGAUCACCCAUGUGGUGCCAGGGCGUGGGCCC |  |  | 154 nM | 17 nM
7 | GCAACGCCUGACAUGAGGAUCACCCAUGUUAGAUUGUUAUGUCAGGAUAUUGUCGCGAAACGUGAUGAGAAGGGAUAUGUUGCU |  |  | 815 nM | 53.9 nM
8 | GGAAAUCAUGUAGGAUAUGCAUGGCGAAGCUACGCAGAAGGACAUGAGGAUCACCCAUGUUAUAGCUACCCAGUUCGGUGGCAA | 133 nM | 180 nM |  | 
9 | AAACACGGACAUGAGGAUCACCCAUGUGGCGAAAGCCUUGGGAGAAGGAUAAAUAUAUAAUAAAAUUAGGAUAUUCAUACCGUG |  |  | 306 nM | 104 nM
10 | GAGAAGUCAGGAUAUGCAUGGCGGGACUUGCGUCGUGGCGUGCAGAAGGGACAUGAGGAUCACCCAUGUGGAGU | 163 nM | 235 nM |  | 
11 | UAAGACUAGCAUUGGUAUCUCCACAUGAGGAUCACCCAUGUUUAGGAUAUGAGCAGCAAAGCUGCUUAGAAGGAGACGCUAGUC | 7.26 nM | 7.21 nM |  | 
12 | UAGGGCGAGUUAUGUACAAGAUACAUGAGGAUCACCCAUGUGUAGGAUAUGACCCUCAUCGCUGGUCAGAAGGGCACGAGAAUC | 234 nM | 314 nM |  | 
13 | GGGUACAUCGGAGGAUAUCAUGUAAAUACAUGAGGAUCACCCAUGUCGAUGAAGACAUCGGAGAUUGAGAAGGCCGAUGUACCG |  |  | 1070 nM | 76.3 nM
14 | GCGUUGAACGAGAAGGCCAAUACAUGAGGAUCACCCAUGUUUAGAUGUUUUGGAGGAUAUCGUACGUAGUCAAAAGAGCAACGC | 11.3 nM | 10.2 nM |  | 
15 | AUAAUUUUAUAAUUCUUUUUAUUCAGAAGGCAUAACAUGAGGAUCACCCAUGUAAAUUAAUGUUAUGAGGAUAUGAUUUGGUUA | 22.5 nM | 118 nM |  | 
16 | AGGAAGUCAGGAUAUGCUGCUCGUCACUUGCGUGAUGAGUAGCAGAAGGGACAUGAGGAUCACCCAUGUAAAGA | 51.1 nM | 65.1 nM |  | 
17 | CAAUUGGCACAGAAGGGUGACAUGAGGAUCACCCAUGUAGCGUGGCAUUCAGGAGGAGCCACGCCACAGGAUAUGUGCGGGCAC |  |  | 107 nM | 155 nM
18 | UAUGAUUGAGGAUAUUGUACUGCUGACAUGAGGAUCACCCAUGUAUGCUAACUCGGCCGUCGAGAAGGCAAUUAUG | 141 nM | 51 nM |  | 
19 | AGAUGGCGAGGAUAUACAUGAGGAUCACCCAUGUGAAGAAGAAUAGUGAGGAAGAAAAGUAGAAGGCGCUGUCA | 53.6 nM | 180 nM |  | 
20 | CGAUAGGACAGAGGAUAUACACAUGAGGAUCACCCAUGUGAUUACAACUCUUAAGAUUCAAACAUGUAGAAGGCUGUCCUAUCG | 11.9 nM | 30.4 nM |  | 
21 | UCCUAACAUGAGGAUCACCCAUGUCAGGAUAUGAUACUAUGUACUUCGGUACAUAGUAUCAGAAGGGACAUCCU | 15.3 nM | 16.6 nM |  | 

Row | Sequence | apparent Kd [1] | apparent Kd [2] | apparent Kd [3] | apparent Kd [4]
22 | UGUCGGAGCAGAGGAUAUACAUGAGGAUCACCCAUGUAAUAAAGUGAAGCCUGGAAACAGGCAAUGUAGAAGGCUGCUCCGACA | 29.9 nM | 249 nM |  | 
23 | UGUCGGAGCAGAGGAUAUUACAUGAGGAUCACCCAUGUAUGAACCAAUAGCCGGAAACAGCAAUGUAAGAAGGCUGCUCCGACA | 4.64 nM | 6.88 nM |  | 
24 | GUUUCACAUGAGGAUCACCCAUGUGAGGAUAUGGUUUCGCUGGCCGUAGCCAGUGGAACCAGAAGGCGCAUGAU | 36.5 nM | 41.3 nM |  | 
25 | GGAUAGUGUCGUUAUCCGUAGCGAACAUGAGGAUCACCCAUGUAGGAUAUGUUAUUAAACUAAUAACAGAAGGGCGUUGGUCUC | 121 nM | 147 nM |  | 
26 | ACUAAGAGAGGAUAUACUAACAAACCUCAAACAUACAUCAAACAUGAGGAUCACCCAUGUAGAAGGCUCAAACU | 30.5 nM | 31.6 nM |  | 
27 | GACUGAUUGUAGAAGGUACUUAAUAAUAUUUAAUAACUCAUGUGACAUGAGGAUCACCCAUGUAGUAAGGAUAUACAUAUCUCA |  |  | 211 nM | 79.5 nM
28 | UUUACUUUGUAGAAGGGUGACAUGAGGAUCACCCAUGUGCGUCGCCUGAAAGACCAGGGUACGCCACAGGAUAUACAAAGUAAG |  |  | 56.5 nM | 40.4 nM
29 | CCGGAAUUGCAGGAUAUAGGAGUCGAUAGACACCUAGAAGGGCAGACAUGAGGAUCACCCAUGUGUCCUACCGG | 18.6 nM | 31.2 nM |  | 
30 | GACUUUCGGGCAGGAUAUGGGUGCCGUCAAGACAUGAGGAUCACCCAUGUCCCAUACACGAGCGCUCAGAAGGGCUCAUUGUAG |  |  | 67 nM | 32.9 nM
31 | ACGCAGCUAGGUGAGGAUAUCGGUGGUAAAACAUGAGGAUCACCCAUGUCCGAAGCUCGGACUUCCGAGAAGGCGCCCGGCUGCA |  |  | 122 nM | 15.7 nM
32 | UUGGCGACGUAGAAGGGUGACAUGAGGAUCACCCAUGUGCCGAUAUGUCUCGAGAUAUGUCGGCCACAGGAUAUACGUGCCAUC |  |  | 61.7 nM | 38.5 nM
33 | GUUUUGAUAGGAUAUACAUGAGGAUCACCCAUGUCCCACCGGUUACCUAUGACCAUAUGUAGAAGGAUCGUUUG | 51.7 nM | 78.9 nM |  | 
34 | GCCAGGAUGUGAGGAUAUGCUGAGGAUACCUCAGCAGAAGGCACAUGAGGAUCACCCAUGUACACUUAUCAUAAAUACCCUGGC | 13.5 nM | 18.1 nM |  | 
35 | UGUCGGAGCAGAGGAUAUUACAUGAGGAUCACCCAUGUAUGAACCAAUAGCUGGAAACAGCAACGUAAGAAGGCUGCUCCGACA | 6.75 nM | 47.2 nM |  | 
36 | GUCCUUAACGAGGAUAUCGGGCGGGUUUUUGUUUGAGAAGGUGUGACAUGAGGAUCACCCAUGUGGCGCGUGGG | 318 nM | 258 nM |  | 
37 | CUAUGCCGAAUAGGAUAUUCGAUCAAAAGGAUAGAAGAAGGGUUACAUGAGGAUCACCCAUGUAUGCACAUGAGGAUCCCUUAG | 279 nM | 316 nM |  | 
38 | UGUGGGUGAUCAGGAUAUCCGUAUACAUGAGGAUCACCCAUGUCCUUGCUCAGCCGGGUAAGUUUGGAGAAGGGAUCAUCAAAU |  |  | 357 nM | 32.1 nM
39 | AAGCGAGGGACAGGAUAUGCGGCGAAACUCGCCGCAGAAGGGUCGACAUGAGGAUCACCCAUGUCCUUACGCUCCACGUAGUGG |  |  | 107 nM | 455 nM
40 | AAAAAACAUGAGGAUCACCCAUGUAAAAAAAUGGGAGGAUAUACAAAAACAAAAAAAAAAGUAGAAGGCCUGAAAA |  |  | 387 nM | 63.8 nM
41 | AUCAGCUCGUCAGGAUAUACGUCACUGCGUCACCAGUGUGGUAAGAUCACAUGAGGAUCACCCAUGUAGAAGGGACGAGCUGAU | 15.4 nM | 287 nM |  | 
